Data taken from PMC10443532 (ACS Chemical Biology, 2023).

Biological target: T1, recombinant mouse Nape-pld (Mus musculus, UniProt Q8BH82)
T1 sequence (Q8BH82 1-396): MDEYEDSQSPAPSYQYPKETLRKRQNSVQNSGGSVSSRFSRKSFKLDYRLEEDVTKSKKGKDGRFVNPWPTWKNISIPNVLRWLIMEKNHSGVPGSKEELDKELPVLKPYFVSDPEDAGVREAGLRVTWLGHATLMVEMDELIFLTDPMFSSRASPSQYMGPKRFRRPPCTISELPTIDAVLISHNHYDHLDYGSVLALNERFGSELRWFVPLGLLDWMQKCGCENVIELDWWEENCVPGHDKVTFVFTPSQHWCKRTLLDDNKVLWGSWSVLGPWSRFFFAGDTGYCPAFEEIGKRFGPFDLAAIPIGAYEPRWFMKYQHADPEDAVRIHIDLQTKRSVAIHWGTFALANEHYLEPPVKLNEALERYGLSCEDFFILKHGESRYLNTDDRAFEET
Test: VU534 competition assays with compounds known to bind Nape-pld
Format: biochemical
Conditions: for Effect on Nape-pld activity (compound alone): in presence of 0.4% NOG, 100 μM PE, 1 mM DCA
Outline: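 Enzyme (final 0.4 μg, 50 mM Tris, 0.4% N-octylglucoside) was preincubated with vehicle or a competitor for 30 min: dioleoyl-PE 100 μM, deoxycholic acid 1 mM, bithionol 3 μM or LEI-401 30 μM. Alternatively, 15 μM of an analog was used for 5 min. Graded test compound followed for 60 min, then flame-NAPE (0.5 μM) plus N-oleoyl-PE (9.5 μM). The 5-min fluorescence change was normalized to vehicle, 0 μM.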

Row | SMILES | Effect on Nape-pld activity (compound alone) | Effect on ability of 5 μM VU534 to activate Nape-pld (graded concentrations of LEI-401 or VU233, flame-NAPE (Figure S5))
1 | C[C@H](CCC(=O)O)[C@H]1CC[C@H]2[C@@H]3CC[C@@H]4C[C@H](O)CC[C@]4(C)[C@H]3C[C@H](O)[C@]12C [DCA, deoxycholic acid] | slight, but nonsignificant trend for inhibition | 
2 | O=C(NCC1CC1)c1cc(N2CC[C@H](O)C2)nc(N2CCC[C@@H](c3ccccc3)C2)n1 [LEI-401] |  | reduced the ability of 5 μM VU534 to activate Nape-pld in a concentration-dependent manner
3 | CCCCCCCC/C=C\CCCCCCCC(=O)OC[C@H](COP(=O)(O)OCCN)OC(=O)CCCCCCC/C=C\CCCCCCCC [PE, dioleoylphosphatidylethanolamine] | slight, but nonsignificant trend for inhibition | 
